Compound activity deposited in PubChem BioAssay by several laboratories.
Hsp70 activator – transcriptional activators of Hsp70; HeLa Hsp70 promoter luciferase reporter, luminescence; scaled: vehicle 0, proteasome-inhibitor control 100%; activation, % at 10 µM; hit rate 0.04% among 200,000;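 active = activation above the mean across all tested compounds plus 3 SD, cutoff set per campaign, cut at about 5.5% in these data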;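 note: 100% = MG132 at 30 µM as the positive control and 0% = DMSO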
HSF1 inhib – HSF1 inhibition | activity change, negative = inhibition, % at 7.5 µM (by protocol) | hit rate 0.77% among 300,000 | AID 2098 | NIH3T3-HGL HSE-luciferase, MG132-induced, luminescence 8 h; active compounds read low;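 active = more than half of replicate wells show activity change below -50%, luminescence cut by over half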;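 note: luciferase reports HSF-1 transcriptional activity via heat shock element; 0% = median of DMSO wells and -100% = zero luminescence signal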
PERK inhibitor – inhibitors of human PERK kinase | hit rate 0.17% among 220,000 | Q9NZJ5 | AID 1416 | CHO PERK-DD fusion, SEAP luminescence translation reporter | inhibition, % at 5.6 µM;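 active = inhibition above the mean inhibition of all tested compounds plus 3 SD, set separately per screening campaign, cut at about 2.9% in these data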;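 note: PERK kinase domain activated by AP20187 dimerizer at 100 nM; 0% = DMSO with dimerizer and 100% = rapamycin at 8.4 µM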
STAT3 activator – activators of IL-6 induced STAT3 signaling; activation (% of control), % at 5.6 µM; hit rate 0.91% among 190,000; U3A cells, IL-6 STAT3-luciferase reporter, luminescence; 100% = signal with IL-6 EC80 alone;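 active = activation above the screen-wide mean of compound activation plus 3 SD, cut at about 130% in these data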;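 note: 0% = background luminescence of wells with medium and substrate only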
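Material: STAT1-lacking human U3A cells, STAT3 luciferase reporter | Benchmarks: IL-6-only wells as 100% reference | Probe or stimulus: IL-6 (33 ng/mL) | Timing: Compound 1 h, then IL-6 6 h at 37 °C | Detection: Luminescence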
PolyA inhibitor – inhibitors of polyadenylation in S. cerevisiae; S. cerevisiae SKY197-pL101 polyadenylation reporter, beta-gal luminescence; efflux-impaired pdr1/pdr3 knockout yeast; score 100 = 6 SD above DMSO; activity score, % at 12 µM; hit rate 0.02% among 300,000;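 active = lowest replicate activity score at least 50, where 100 means six control SD above control mean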;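 note: yeast exposed to compound for 9 h at 30 °C; higher score means more reporter readthrough which indicates perturbed polyadenylation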
AHR activator – activates the human aryl hydrocarbon receptor. AHR-responsive luciferase reporter cells, luminescence. activation, % at 5 µM. AID 2796. hit rate 2.5% among 320,000. P35869; in the data active = activation above about 47%;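 note: 0% = vehicle wells and 100% = reference agonist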
* = called active by the depositor; nt = no result given. The list is not random: actives were taken first. Their share in the collection is about 3.6%.

SMILES	Hsp70 activator	HSF1 inhib	PERK inhibitor	STAT3 activator	PolyA inhibitor	AHR activator
COc1cc(CNn2cn[nH]c2=S)cc(Cl)c1OCc1ccc(F)cc1	-0.4	0.1	1.0	84.0	5.2	87.3*
COc1ccc(NC(=O)c2cccnc2)cc1	nt	5.8	nt	nt	-2.8	-0.5
Cc1sc2ncnc(N3CCN(C(=O)c4ccco4)CC3)c2c1C	-0.2	2.3	-1.2	85.8	0.0	54.8*
Cc1nnc(NC(=O)c2csc3c2CCCC3)s1	-0.3	-0.5	-0.2	91.0	-25.7	55.2*
Cc1cc(C)c2c(N)c(C(=O)c3cccc(Cl)c3)sc2n1	-0.4	-3.2	0.3	94.2	8.0	47.5*
C(=N\n1c2ccccc2c2ccccc21)/c1ccccc1	0.1	-37.3	0.4	104.1	12.4	65.4*
O=C(c1ccc(F)cc1F)N1CCCc2ccccc21	nt	-4.0	nt	nt	-31.5	nt
Cc1ccc(N(CC(=O)NC2CCCCC2)C(=O)CNC(=O)c2ccco2)cc1C	nt	3.1	nt	nt	1.9	-0.2
CCc1ccc(-c2nc(CSCC(=O)NCc3ccco3)c(C)o2)cc1	-0.3	-71.8*	1.5	83.5	-4.8	nt
CCC(C)Sc1ccc(-c2nc3ccc(C)cn3c2NCc2ccccc2)cc1 (configuration not stated)	nt	nt	nt	nt	nt	2.8
NC(=S)N/N=C/c1ccc(Br)o1	-0.4	-4.5	0.3	102.1	2.4	-1.6
O=c1cc(-c2cccc3ccccc23)[nH][nH]1	-0.4	4.9	2.0	100.5	8.3	2.1
O=C(O)c1ccc(N/N=C/c2ccc(-c3cccc(Cl)c3)o2)cc1	nt	-2.3	0.8	nt	-4.2	128.0*
Cc1cc2c(cc1S(=O)(=O)CCC(=O)Nc1cccc(C(F)(F)F)c1)OCC(=O)N2	nt	0.3	nt	nt	-17.8	2.6
Cc1csc2ncc(C(=O)NCc3ccc4c(c3)OCO4)c(=O)n12	nt	-2.0	nt	nt	0.8	78.3*
Cc1ccc([N+](=O)[O-])cc1NC(=O)c1ccc(-c2ccccc2)cc1	-0.2	-0.4	-0.2	96.9	15.1	67.1*
Cc1ccc(C)c2[nH]c(=O)c(CCNC(=O)C(C)(C)C)cc12	0.0	-85.8*	-0.5	85.3	4.0	8.8
Cn1ncc(Cl)c1C(=O)Nc1ccc(CN2CCCCC2)cc1	nt	-1.5	nt	nt	-1.7	76.0*
CCN1CCN(C(=O)C2CCN(C(=O)c3cc4sccc4n3CC)CC2)CC1	0.4	-69.9*	-0.4	99.0	-4.5	-1.4
COc1cc(Cl)ccc1NC(=O)COc1ccccc1C(=O)NN	0.2	10.9	-0.7	90.8	8.7	76.5*
CN1C(=O)C2(OCC(CO)([N+](=O)[O-])CO2)c2ccccc21 (configuration not stated)	nt	6.8	nt	nt	-9.7	0.8
CCOC(=O)NC(=S)Nc1ccc(OC)cc1	-0.3	1.3	1.3	98.4	12.5	6.1
CC(=O)Nc1nc(COc2ccccc2)cs1	0.3	11.5	0.2	105.2	2.6	3.4
COc1ccccc1/C=N\N=C(\N)c1ccccn1	-0.1	3.2	1.0	94.3	-1.4	71.3*
COc1cccc(NC(=O)Nc2nnc(Cc3ccccc3F)s2)c1	nt	-67.5*	nt	nt	8.6	14.0
SMILES	Hsp70 activator	HSF1 inhib	PERK inhibitor	STAT3 activator	PolyA inhibitor	AHR activator
COc1ccc(Cl)cc1/C=C/c1ccc2cccc(O)c2n1	nt	-14.3	nt	nt	2.4	66.1*
CCOc1ccccc1CNC(=O)Cn1ccc2cc(S(=O)(=O)N3CCCCCC3)ccc21	nt	4.7	nt	nt	-9.6	2.7
Nc1ccc(N=Nc2ccccc2)c2ccccc12	nt	8.2	2.6	nt	-14.4	54.5*
CN(CC(=O)Nc1ccccc1Br)C(=O)c1cccn1C	nt	-66.9*	nt	nt	4.8	0.2
CC1=C(C(=O)Nc2cccc(C(=O)N3CCN(c4cccc(C(F)(F)F)c4)CC3)c2)SCCO1	nt	9.8	nt	nt	14.1	0.0
CC(C)c1nc(CN(C)C(=O)N[C@H](C(=O)N[C@@H](Cc2ccccc2)C[C@H](O)[C@H](Cc2ccccc2)NC(=O)OCc2cncs2)C(C)C)cs1	0.1	2.5	1.7	nt	12.0	1.2
COc1ccc(-n2sc3c(c2=S)-c2cc(OC)ccc2NC3(C)C)cc1	-0.2	-3.3	0.8	101.0	-13.5	65.8*
CCOC(=O)N1CCN(C(=O)c2cccn3c(=O)c4cc(Br)ccc4nc23)CC1	-0.5	-3.7	1.0	100.2	-17.1	58.2*
Cc1c(O)cc2c(c1O)C(=O)CC(c1ccccc1)O2 (configuration not stated)	nt	-0.3	nt	nt	2.9	78.6*
CC(=O)Nc1nc(CC(=O)c2ccccc2)cs1	nt	-25.7	nt	nt	-18.2	57.7*
CC(C)Cc1nn2c(=O)cc(CSCC(=O)Nc3ccccc3F)nc2s1	nt	-1.4	nt	nt	7.6	1.3
O=c1[nH]c(-c2ccccc2)c(-c2ccccc2)nc1[N+](=O)[O-]	nt	-2.4	nt	nt	-7.5	1.7
O=C(Nc1ccc(Cl)cc1)c1csc(-c2ccncc2)n1	0.0	5.0	0.6	101.4	-9.5	54.4*
COc1ccc(NC(=O)CCc2nnc3ccc(N4CCC(C)CC4)nn23)cc1OC	nt	-71.3*	nt	nt	1.1	0.3
CC(NC(=O)CCCCCCN1C(=O)c2ccccc2C1=O)c1ccc2c(c1)CCCC2 (configuration not stated)	-0.5	18.0	0.2	107.8	82.4*	-0.2
Cc1cc(C)c2nc(-c3ccccn3)cc(C(=O)N3CCCC3)c2c1	nt	-2.5	nt	nt	-13.3	55.9*
CCC(C)n1c(SC(C)C#N)nc2ccccc2c1=O (configuration not stated)	-0.3	-85.0*	-0.5	107.1	-1.0	-1.6
COc1ccc(-n2c(C)c(C(C)=O)c(C(C)=O)c2C)cc1	-0.4	-63.7*	-0.6	102.8	-22.8	1.7
CN(C)/N=C/c1ccc(P(c2ccc(/C=N/N(C)C)o2)c2ccc(/C=N/N(C)C)o2)o1	-0.4	1.2	-0.1	103.5	-1.5	0.8
COc1ccc(Oc2nc(-c3cccnc3)nc3ccccc23)cc1	nt	4.9	-1.7	nt	-35.4	4.5
O=C(NC1CCOCC1)C1CCC(=O)N(Cc2ccc(Cl)cc2)C1 (configuration not stated)	nt	-3.0	nt	nt	-0.9	1.0
COCCn1c(SCC(=O)NC2CCCC2)nc2c(c1=O)SCC2	nt	-2.8	nt	nt	8.8	0.8
CC1Cc2ccccc2N1CC(=O)NC(=O)NCc1ccccc1 (configuration not stated)	-0.2	-74.9*	-0.3	101.4	nt	1.8
C/C(=N\Nc1nc2ccccc2[nH]1)c1ccc(N2CCOCC2)cc1	0.0	3.4	-0.8	83.8	27.1	76.3*
O=C(COC(=O)CN1C(=O)C2CCCCC2C1=O)NNC(=O)c1ccc(Cl)cc1 (configuration not stated)	nt	3.6	nt	nt	-9.9	1.7
O=C(NC12CC3CC(CC(C3)C1)C2)N1CCN(C(=O)C2CCCO2)CC1 (configuration not stated)	-0.5	-54.5*	0.6	104.8	-1.4	-0.1
O=C(N/N=C/c1c[nH]c2ccc(Br)cc12)c1ccn(Cc2ccc(Cl)cc2Cl)n1	-0.3	18.6	1.2	99.7	0.8	19.6
